pIC50: −log10 of the molar value. Each block holds one compound with its values, some of them ahead of it. Calls of active or inactive are those of the source. The calls are words filed in the database; no cut-off is given here.
Legend:
[1] = target: T1, Histone H3 methyltransferase DOT1 variant d (Mus musculus) (UniProt Q679P4); assay: Inhibition of DOT1L in mouse bone marrow cell transformed with MLL-AF9 cells assessed as reduction in H3K27 methylation at 100 uM measured upto 9 days by Western blot analysis; assay type: cell-based; conditions: time day <=9
T1 sequence (whole entry): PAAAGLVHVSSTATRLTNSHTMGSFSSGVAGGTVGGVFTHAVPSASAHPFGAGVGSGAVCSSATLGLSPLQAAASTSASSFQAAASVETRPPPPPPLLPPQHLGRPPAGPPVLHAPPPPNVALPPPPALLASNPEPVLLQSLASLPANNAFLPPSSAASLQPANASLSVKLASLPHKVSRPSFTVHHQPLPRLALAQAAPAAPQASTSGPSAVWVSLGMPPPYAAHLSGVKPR

[2] = target: T2, Histone-lysine N-methyltransferase, H3 lysine-79 specific (Homo sapiens, UniProt Q8TEK3); assay: Inhibition of recombinant human N-terminal GST-tagged DOT1L (1 to 420 residues) expressed in Escherichia coli BL21 (DE3) using nucleosome as substrate incubated for 1 hr in presence of [3H]-SAM by liquid scintillation counting method
Procedure, shortened: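 GST-tagged DOT1L catalytic domain (1-420), expressed in E. coli BL21(DE3) and Ni-affinity purified, used at 125 nM. Compound added before SAM start; 1 hr at room temperature. Product captured on P81 filters, NaHCO3-washed, and counted by scintillation.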
Target sequence in this assay (Q8TEK3 whole entry, the tested form may be a part): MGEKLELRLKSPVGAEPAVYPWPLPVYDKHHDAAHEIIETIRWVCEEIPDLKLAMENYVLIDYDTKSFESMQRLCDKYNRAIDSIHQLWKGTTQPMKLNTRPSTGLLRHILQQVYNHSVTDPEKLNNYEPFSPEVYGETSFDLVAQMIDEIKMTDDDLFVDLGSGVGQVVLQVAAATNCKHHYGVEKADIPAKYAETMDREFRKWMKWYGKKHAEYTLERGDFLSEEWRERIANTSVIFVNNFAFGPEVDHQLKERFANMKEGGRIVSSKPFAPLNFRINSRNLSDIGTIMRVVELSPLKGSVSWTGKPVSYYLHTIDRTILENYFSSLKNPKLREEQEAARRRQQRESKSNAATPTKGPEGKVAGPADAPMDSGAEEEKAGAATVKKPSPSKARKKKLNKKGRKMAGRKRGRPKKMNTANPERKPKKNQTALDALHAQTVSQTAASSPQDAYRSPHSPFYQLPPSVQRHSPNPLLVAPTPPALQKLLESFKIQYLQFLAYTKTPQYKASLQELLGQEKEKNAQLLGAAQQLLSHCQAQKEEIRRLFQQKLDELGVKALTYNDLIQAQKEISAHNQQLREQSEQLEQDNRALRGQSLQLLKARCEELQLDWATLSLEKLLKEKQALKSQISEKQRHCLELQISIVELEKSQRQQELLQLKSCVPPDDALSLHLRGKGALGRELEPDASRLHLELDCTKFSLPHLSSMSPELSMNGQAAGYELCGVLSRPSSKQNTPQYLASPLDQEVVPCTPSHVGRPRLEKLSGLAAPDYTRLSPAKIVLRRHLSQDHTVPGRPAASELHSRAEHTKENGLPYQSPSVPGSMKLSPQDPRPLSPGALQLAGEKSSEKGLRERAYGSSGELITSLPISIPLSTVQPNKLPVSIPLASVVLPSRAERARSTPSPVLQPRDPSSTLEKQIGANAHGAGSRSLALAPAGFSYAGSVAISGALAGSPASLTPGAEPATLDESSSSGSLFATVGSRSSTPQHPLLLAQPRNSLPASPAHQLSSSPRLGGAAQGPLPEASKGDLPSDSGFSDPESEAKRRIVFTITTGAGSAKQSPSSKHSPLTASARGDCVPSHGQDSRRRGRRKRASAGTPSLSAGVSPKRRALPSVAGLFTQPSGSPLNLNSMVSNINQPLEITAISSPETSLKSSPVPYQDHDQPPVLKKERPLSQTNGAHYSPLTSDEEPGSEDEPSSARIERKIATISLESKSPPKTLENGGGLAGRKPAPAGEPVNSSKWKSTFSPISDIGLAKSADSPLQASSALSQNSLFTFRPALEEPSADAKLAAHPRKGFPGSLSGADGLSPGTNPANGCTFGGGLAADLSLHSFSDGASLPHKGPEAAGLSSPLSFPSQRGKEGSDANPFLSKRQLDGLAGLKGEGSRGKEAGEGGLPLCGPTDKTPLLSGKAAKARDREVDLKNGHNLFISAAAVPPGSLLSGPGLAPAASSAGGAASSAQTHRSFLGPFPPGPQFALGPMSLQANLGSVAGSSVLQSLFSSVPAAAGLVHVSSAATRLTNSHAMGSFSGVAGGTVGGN

[3] = target: T1, Histone H3 methyltransferase DOT1 variant d (Mus musculus); assay: Inhibition of DOT1L in mouse bone marrow cell transformed with MLL-AF9 cells assessed as reduction in H3K36 methylation at 100 uM measured upto 9 days by Western blot analysis; assay type: cell-based; conditions: time day <=9
[4] = target: T1, Histone H3 methyltransferase DOT1 variant d (Mus musculus); assay: Inhibition of DOT1L in mouse bone marrow cell transformed with MLL-AF9 cells assessed as reduction in H3K79 methylation at 100 uM measured upto 9 days by Western blot analysis; assay type: cell-based; conditions: time day <=9, TDE = time-dependent effect
[5] = target: T2, Histone-lysine N-methyltransferase, H3 lysine-79 specific; assay: Binding affinity to recombinant human N-terminal GST-tagged DOT1L (1 to 420 residues) expressed in Escherichia coli BL21 (DE3) assessed as increase in melting temperature at 100 uM incubated for 1 min by 1,8-ANS probe based thermal shift assay
Target sequence in this assay (Q8TEK3 whole entry, looked up, the tested form may be a part): as the sequence (Q8TEK3 whole entry, the tested form may be a part) above

[6] = target: T2, Histone-lysine N-methyltransferase, H3 lysine-79 specific; assay: Inhibition of recombinant human N-terminal GST-tagged DOT1L (1 to 420 residues) expressed in Escherichia coli BL21 (DE3) using histone as substrate incubated for 1 hr by MTase-glo based luminescence assay
Target sequence in this assay (Q8TEK3 whole entry, the tested form may be a part): as above

[7] = target: T2, Histone-lysine N-methyltransferase, H3 lysine-79 specific; assay: Binding affinity to recombinant human N-terminal GST-tagged DOT1L (1 to 420 residues) expressed in Escherichia coli BL21 (DE3) assessed as increase in melting temperature at 100 uM incubated for 1 min by 1,8-ANS probe based thermal shift assay
Target sequence in this assay (Q8TEK3 whole entry, looked up, the tested form may be a part): as the sequence (Q8TEK3 whole entry, the tested form may be a part) above

[8] = target: Protein arginine N-methyltransferase 3 (Homo sapiens, UniProt O60678); assay: Inhibition of recombinant human PRMT3 using histone H4 as substrate by hotspot assay; conditions: for pIC50: read-out: IC50
[9] = target: Protein arginine N-methyltransferase 5 (Homo sapiens, UniProt O14744); assay: Inhibition of recombinant human PRMT5 using histone H2A as substrate by hotspot assay
[10] = target: T3, Protein arginine N-methyltransferase 7 (Homo sapiens, UniProt Q9NVM4); assay: Inhibition of recombinant human PRMT7 using GST-GAR as substrate by hotspot assay; conditions: for pIC50: read-out: IC50
T3 sequence (Q9NVM4 whole entry): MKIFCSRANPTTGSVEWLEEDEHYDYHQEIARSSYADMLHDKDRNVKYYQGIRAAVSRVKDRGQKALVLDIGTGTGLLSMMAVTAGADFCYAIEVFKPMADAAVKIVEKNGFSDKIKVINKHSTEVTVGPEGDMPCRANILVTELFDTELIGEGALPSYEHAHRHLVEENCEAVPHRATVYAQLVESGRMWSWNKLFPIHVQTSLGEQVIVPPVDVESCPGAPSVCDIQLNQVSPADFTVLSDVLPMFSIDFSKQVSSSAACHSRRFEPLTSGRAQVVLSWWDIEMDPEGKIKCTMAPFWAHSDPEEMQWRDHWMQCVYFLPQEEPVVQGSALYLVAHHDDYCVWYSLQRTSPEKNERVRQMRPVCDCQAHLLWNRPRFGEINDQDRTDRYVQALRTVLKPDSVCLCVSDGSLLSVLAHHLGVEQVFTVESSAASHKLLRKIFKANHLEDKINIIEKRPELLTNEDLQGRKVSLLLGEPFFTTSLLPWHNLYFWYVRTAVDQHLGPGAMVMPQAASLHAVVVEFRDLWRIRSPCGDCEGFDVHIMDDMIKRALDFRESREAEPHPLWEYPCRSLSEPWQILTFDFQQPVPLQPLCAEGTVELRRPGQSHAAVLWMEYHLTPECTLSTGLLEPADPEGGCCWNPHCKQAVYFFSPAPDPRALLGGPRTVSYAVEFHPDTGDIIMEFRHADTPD

[11] = target: Protein arginine N-methyltransferase 8 (Homo sapiens, UniProt Q9NR22); assay: Inhibition of recombinant human PRMT8 using histone H4 as substrate by hotspot assay
[12] = target: DNA (cytosine-5)-methyltransferase 1 (Homo sapiens, UniProt P26358); assay: Inhibition of recombinant human DNMT1 using poly(dl-dC) as substrate by hotspot assay
[13] = target: Histone-lysine N-methyltransferase EZH2 (Homo sapiens, UniProt Q15910); assay: Inhibition of recombinant human EZH2 using core histone as substrate by hotspot assay
[14] = target: T4, Histone-lysine N-methyltransferase SETD7 (Homo sapiens, UniProt Q8WTS6); assay: Inhibition of recombinant human SET7/9 using core histone as substrate by hotspot assay
T4 sequence (Q8WTS6 whole entry): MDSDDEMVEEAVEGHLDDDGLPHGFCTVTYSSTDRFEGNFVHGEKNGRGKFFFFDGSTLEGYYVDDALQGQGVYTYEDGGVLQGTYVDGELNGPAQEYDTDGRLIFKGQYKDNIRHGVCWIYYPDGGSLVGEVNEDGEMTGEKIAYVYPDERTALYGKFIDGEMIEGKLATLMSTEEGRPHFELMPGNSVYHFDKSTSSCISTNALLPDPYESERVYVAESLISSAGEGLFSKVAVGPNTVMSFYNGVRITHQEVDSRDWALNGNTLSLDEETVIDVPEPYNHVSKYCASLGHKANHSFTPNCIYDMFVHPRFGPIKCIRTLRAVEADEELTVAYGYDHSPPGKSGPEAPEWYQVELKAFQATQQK

[15] = target: T5, Histone-lysine N-methyltransferase EHMT2 (Homo sapiens, UniProt Q96KQ7); assay: Inhibition of recombinant human G9a using histone H3 (1 to 21) as substrate by hotspot assay; conditions: read-out: IC50
T5 sequence (Q96KQ7 whole entry): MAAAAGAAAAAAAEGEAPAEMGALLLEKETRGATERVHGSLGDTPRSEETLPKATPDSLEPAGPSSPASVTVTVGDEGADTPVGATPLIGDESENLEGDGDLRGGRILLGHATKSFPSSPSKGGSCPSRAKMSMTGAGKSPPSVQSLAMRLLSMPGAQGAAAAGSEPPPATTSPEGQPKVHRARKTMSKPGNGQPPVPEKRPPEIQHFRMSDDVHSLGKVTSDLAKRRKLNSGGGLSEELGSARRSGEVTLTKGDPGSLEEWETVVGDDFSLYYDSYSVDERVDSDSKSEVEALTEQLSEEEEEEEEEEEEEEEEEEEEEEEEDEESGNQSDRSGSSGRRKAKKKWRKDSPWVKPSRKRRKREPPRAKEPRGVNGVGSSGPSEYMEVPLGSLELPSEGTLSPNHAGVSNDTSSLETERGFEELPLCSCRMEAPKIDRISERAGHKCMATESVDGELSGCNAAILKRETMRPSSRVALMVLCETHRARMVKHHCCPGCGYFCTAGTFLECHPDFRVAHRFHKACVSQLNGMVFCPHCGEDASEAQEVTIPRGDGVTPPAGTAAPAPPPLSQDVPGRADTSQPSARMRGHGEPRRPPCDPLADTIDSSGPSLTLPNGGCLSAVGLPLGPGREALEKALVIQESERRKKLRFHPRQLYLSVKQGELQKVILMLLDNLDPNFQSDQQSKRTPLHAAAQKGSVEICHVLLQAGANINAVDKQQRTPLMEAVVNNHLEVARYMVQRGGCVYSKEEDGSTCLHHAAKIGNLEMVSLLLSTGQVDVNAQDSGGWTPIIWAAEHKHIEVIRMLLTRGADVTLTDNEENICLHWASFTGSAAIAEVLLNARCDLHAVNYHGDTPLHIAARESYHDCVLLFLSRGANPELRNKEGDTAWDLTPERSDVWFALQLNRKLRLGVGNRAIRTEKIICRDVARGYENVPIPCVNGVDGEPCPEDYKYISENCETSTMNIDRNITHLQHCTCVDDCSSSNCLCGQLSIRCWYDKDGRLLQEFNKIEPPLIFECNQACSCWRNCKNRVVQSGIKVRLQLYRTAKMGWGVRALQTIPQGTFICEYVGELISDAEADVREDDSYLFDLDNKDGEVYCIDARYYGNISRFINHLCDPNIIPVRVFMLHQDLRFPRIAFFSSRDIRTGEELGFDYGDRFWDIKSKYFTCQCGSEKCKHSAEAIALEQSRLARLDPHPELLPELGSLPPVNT

Sequence of Protein arginine N-methyltransferase 5 (O14744 whole entry): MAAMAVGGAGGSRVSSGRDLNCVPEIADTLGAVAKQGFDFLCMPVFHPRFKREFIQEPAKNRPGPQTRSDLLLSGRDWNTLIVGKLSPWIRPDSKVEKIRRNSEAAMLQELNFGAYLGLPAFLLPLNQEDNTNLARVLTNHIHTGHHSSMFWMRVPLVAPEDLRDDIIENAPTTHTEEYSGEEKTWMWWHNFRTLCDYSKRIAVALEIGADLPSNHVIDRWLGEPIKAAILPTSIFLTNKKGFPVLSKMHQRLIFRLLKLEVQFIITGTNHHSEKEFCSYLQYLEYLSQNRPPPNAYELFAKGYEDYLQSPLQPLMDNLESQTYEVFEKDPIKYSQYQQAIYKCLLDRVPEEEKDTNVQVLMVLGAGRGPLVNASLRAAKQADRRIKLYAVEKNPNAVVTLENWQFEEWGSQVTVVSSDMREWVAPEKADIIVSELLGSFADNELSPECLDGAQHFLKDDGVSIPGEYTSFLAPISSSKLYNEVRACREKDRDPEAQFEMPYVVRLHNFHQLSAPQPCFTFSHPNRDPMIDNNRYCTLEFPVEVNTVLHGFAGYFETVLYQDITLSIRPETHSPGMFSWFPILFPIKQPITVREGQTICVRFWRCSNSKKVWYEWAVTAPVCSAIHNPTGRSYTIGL
Sequence of Protein arginine N-methyltransferase 3 (O60678 whole entry): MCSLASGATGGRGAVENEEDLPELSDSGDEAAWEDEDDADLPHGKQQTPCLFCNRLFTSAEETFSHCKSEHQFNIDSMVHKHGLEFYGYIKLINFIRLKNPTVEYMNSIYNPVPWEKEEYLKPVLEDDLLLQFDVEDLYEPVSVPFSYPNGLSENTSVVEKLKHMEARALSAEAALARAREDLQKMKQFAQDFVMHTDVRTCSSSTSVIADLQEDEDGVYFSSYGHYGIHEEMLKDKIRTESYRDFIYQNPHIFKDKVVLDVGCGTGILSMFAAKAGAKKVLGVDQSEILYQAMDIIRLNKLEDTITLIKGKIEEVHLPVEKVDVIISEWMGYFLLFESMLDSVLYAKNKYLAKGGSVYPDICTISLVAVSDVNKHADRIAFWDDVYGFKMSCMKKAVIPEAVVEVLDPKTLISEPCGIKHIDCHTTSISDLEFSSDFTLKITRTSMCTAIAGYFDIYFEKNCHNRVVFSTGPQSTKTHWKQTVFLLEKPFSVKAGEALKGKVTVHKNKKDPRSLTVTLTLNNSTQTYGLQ
Sequence of Protein arginine N-methyltransferase 8 (Q9NR22 whole entry): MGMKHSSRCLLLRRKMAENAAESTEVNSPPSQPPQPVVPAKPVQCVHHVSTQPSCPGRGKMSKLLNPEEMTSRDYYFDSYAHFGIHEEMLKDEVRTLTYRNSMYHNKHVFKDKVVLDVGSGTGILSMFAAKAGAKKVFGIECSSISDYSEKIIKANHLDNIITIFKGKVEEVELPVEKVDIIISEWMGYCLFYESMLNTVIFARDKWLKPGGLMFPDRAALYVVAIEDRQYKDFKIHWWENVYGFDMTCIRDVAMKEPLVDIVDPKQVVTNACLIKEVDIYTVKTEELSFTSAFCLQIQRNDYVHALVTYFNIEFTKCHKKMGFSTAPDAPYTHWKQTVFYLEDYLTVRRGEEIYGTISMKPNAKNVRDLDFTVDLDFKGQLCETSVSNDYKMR
Sequence of DNA (cytosine-5)-methyltransferase 1 (P26358 whole entry): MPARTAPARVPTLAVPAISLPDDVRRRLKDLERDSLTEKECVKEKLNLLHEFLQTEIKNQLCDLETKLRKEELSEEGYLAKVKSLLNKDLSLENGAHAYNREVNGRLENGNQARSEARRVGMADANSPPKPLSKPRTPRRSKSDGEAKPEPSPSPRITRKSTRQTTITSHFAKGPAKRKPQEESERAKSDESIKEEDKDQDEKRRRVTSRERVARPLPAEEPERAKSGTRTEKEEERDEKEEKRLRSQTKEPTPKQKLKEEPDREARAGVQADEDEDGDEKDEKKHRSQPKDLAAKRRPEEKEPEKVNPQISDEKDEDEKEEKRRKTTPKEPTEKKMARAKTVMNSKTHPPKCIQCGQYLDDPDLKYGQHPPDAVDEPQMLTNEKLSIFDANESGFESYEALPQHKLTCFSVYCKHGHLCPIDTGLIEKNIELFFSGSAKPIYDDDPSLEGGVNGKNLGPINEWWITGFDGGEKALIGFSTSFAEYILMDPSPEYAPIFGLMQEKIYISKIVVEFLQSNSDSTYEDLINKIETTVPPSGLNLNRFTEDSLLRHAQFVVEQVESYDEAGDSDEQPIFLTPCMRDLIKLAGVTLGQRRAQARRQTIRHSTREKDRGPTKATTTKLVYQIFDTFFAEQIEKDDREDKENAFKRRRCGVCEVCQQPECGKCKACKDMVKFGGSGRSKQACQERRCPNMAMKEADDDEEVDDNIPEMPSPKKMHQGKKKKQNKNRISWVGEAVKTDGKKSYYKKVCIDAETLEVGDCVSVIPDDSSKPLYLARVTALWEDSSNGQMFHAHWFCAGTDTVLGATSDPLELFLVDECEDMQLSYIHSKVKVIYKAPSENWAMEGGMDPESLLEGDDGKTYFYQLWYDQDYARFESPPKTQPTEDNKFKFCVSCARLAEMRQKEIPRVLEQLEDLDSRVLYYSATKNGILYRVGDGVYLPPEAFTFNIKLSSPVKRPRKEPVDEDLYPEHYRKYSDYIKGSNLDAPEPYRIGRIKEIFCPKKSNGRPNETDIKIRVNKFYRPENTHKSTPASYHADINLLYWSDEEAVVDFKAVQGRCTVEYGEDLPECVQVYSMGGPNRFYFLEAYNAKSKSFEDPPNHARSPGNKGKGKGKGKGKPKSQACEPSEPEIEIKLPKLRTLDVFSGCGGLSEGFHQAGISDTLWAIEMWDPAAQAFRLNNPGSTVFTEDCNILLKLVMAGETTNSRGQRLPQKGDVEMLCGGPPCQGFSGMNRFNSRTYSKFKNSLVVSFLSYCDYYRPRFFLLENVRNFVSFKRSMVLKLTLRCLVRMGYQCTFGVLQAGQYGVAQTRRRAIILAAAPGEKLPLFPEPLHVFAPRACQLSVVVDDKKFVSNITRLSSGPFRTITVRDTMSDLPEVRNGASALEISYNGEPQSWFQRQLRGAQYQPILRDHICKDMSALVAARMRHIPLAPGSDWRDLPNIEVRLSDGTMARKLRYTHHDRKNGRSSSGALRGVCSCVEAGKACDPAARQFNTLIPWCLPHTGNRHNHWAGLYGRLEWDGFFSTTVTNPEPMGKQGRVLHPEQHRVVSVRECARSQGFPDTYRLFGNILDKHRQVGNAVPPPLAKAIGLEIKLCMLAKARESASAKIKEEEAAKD

inhibition [1]: inactive | pIC50 [2]: 4.26 | inhibition [3]: inactive | inhibition [4]: Tde | Activity [5]: Active
SMILES: Nc1ncnc2c1ncn2[C@@H]1O[C@H](CNCc2ccc(OCC(=O)Nc3ccccn3)cc2)[C@@H](O)[C@H]1O

SMILES: Cc1ccc2nc(NC(=O)c3ncn(CC(=O)NCc4ccc5c(c4)OCO5)n3)[nH]c2c1
pIC50 [6]: 4.25

Activity [7]: Active | pIC50 [2]: 3.15
SMILES: O=C(Nc1ccn(CCCN2CCC(c3ccccc3)CC2)c(=O)n1)OCc1ccccc1

pIC50 [2]: 4.04 | Activity [5]: Active
SMILES: Nc1ncnc2c1ncn2[C@@H]1O[C@H](CNCc2ccc(OCC(=O)Nc3nccs3)cc2)[C@@H](O)[C@H]1O

SMILES: Nc1nccc2cc(CNC(=O)Cn3cnc(C(=O)NC4CCCCC4)n3)ccc12
IC50 [8]: Not Active | IC50 [9]: Not Active | IC50 [10]: Not Active | pIC50 [11]: 4.02 | pIC50 [6]: < 4.00

SMILES: O=C(Cn1cnc(C(=O)NC2CCCCC2)n1)NCc1ccc2[nH]ncc2c1
pIC50 [6]: < 4.00

SMILES: CC(C)(C)c1ccc(NC(=O)c2ncn(CC(=O)NCc3ccc4[nH]ncc4c3)n2)cc1
IC50 [12]: Not Active | IC50 [8]: Not Active | IC50 [9]: Not Active | pIC50 ([13]; read-out: IC50): < 3.60 | IC50 [14]: Not Active | pIC50 [15]: < 3.60 | pIC50 [6]: 4.65

SMILES: Nc1ncnc2c1ncn2[C@@H]1O[C@H](CSCC[C@H](N)C(=O)O)[C@@H](O)[C@H]1O [S-ADENOSYLHOMOCYSTEINE]
pIC50 [8]: 6.12

SMILES: CC(C)(C)c1ccc(NC(=O)c2ncn(CC(=O)NCc3ccc4c(N)nccc4c3)n2)cc1
IC50 [12]: Not Active | pIC50 [8]: 4.60 | pIC50 ([9]; read-out: IC50): 3.95 | pIC50 [10]: 4.21 | pIC50 [11]: 4.27 | IC50 [13]: Not Active | pIC50 ([14]; read-out: IC50): 4.10 | pIC50 [15]: 4.21 | pIC50 [6]: 4.71

SMILES: CC(C)(C)c1ccc(NC(=O)c2ncn(CC(=O)NCc3ccc4c(c3)OCO4)n2)cc1
pIC50 [6]: 4.63

SMILES: Cc1ccc(NC(=O)c2ncn(CC(=O)NCc3ccc4c(N)nccc4c3)n2)cc1C
IC50 [8]: Not Active | IC50 [9]: Not Active | pIC50 [10]: 4.16 | pIC50 [11]: 3.67 | pIC50 [6]: 4.16

pIC50 [2]: 4.07 | Activity [5]: Active
SMILES: Nc1ncnc2c1ncn2[C@@H]1O[C@H](C(=O)N2CCC[C@H]2C(=O)OCc2ccccc2)[C@@H](O)[C@H]1O

Reference: ChEMBL document CHEMBL4680176, “Identification of DOT1L inhibitors by structure-based virtual screening adapted from a nucleoside-focused library” (Eur J Med Chem, 2020)
